From PubChem BioAssay
The list is not random: actives were taken first. Their share in the collection is about 2.5%.
TRPC4 PAM: positive allosteric modulators of TRPC4, primary screen, cell-based, mouse TRPC4beta, HEK293 mu-opioid, Fluo-4 calcium; AID 2227, 2009; B-score at 10 µM; DAMGO EC20, Fluo-4 Ca2+ flux; stronger effect = higher value; 310,000 tested, 0.42% active;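 active = B-score of calcium response area above 5 SD of library B-scores, with initial fluorescence ratio within 5 SD of library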;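 also: B-score of integrated fluorescence ratio over time as area under calcium response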
TRPC6 act: mouse TRPC6 channel activators, primary screen, cell-based, HEK293, membrane potential dye. Short transient receptor potential channel 6 (Mus musculus), Q61143. HEK293-TRPC6 membrane potential dye fluorescence; stronger effect = higher value. B-score at 10 µM. 310,000 tested, 0.13% active;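 active = B-score of the integrated fluorescence ratio above library mean plus 3 SD, and starting fluorescence ratio within library mean plus 5 SD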;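 also: higher score means more depolarization so channel activation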
TRPC6 inhibitor: mouse TRPC6 channel inhibitors, primary screen, cell-based, HEK293, membrane potential dye. B-score at 10 µM. AID 2553, 2010. 310,000 tested, 1.1% active. ACh-evoked depolarization; stronger effect = lower value. Short transient receptor potential channel 6 (Mus musculus), Q61143;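 active = B-score under library mean minus 3 SD, initial fluorescence not abnormally high, positive integrated signal ratio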;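 also: B-score derived from integrated fluorescence ratio over the kinetic read; more negative B-score means stronger inhibition of depolarization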
TRPC4 block: inhibitors of mouse TRPC4 channel, primary screen, Fluo4 calcium, HEK293 TRPC4beta/mu-opioid cells. Short transient receptor potential channel 4 (Mus musculus), Q9QUQ5. DAMGO-evoked Fluo4 calcium flux; stronger effect = lower value. 300,000 tested, 0.39% active. B-score at 10 µM;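 active = B-score over 3 SD under the library average, no early fluorescence shift, positive overall ratio signal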
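test system = HEK293 cells with stable TRPC4beta plus mu-opioid receptor expression | detection = Fluo4 Ca2+ flux fluorescence | read-out = integrated fluorescence ratio relative to baseline, converted to per-well B score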
Pemphigus Ab inh: inhibitors of pemphigus antibody binding to DSG3, primary screen, biochemical, bead-based, flow cytometry, scFv-GFP; DSG3-coupled beads, scFv-anti-DSG3-GFP binding; stronger effect = lower value; binding (percent of control), % at 10 µM; AID 588358, 2011; 310,000 tested, 0.48% active;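 active = binding more than 3 SD below its plate's average and above zero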;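 also: hits lower antibody fragment binding to DSG3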
Target sequence (P32926 whole entry, looked up, the tested form may be a part): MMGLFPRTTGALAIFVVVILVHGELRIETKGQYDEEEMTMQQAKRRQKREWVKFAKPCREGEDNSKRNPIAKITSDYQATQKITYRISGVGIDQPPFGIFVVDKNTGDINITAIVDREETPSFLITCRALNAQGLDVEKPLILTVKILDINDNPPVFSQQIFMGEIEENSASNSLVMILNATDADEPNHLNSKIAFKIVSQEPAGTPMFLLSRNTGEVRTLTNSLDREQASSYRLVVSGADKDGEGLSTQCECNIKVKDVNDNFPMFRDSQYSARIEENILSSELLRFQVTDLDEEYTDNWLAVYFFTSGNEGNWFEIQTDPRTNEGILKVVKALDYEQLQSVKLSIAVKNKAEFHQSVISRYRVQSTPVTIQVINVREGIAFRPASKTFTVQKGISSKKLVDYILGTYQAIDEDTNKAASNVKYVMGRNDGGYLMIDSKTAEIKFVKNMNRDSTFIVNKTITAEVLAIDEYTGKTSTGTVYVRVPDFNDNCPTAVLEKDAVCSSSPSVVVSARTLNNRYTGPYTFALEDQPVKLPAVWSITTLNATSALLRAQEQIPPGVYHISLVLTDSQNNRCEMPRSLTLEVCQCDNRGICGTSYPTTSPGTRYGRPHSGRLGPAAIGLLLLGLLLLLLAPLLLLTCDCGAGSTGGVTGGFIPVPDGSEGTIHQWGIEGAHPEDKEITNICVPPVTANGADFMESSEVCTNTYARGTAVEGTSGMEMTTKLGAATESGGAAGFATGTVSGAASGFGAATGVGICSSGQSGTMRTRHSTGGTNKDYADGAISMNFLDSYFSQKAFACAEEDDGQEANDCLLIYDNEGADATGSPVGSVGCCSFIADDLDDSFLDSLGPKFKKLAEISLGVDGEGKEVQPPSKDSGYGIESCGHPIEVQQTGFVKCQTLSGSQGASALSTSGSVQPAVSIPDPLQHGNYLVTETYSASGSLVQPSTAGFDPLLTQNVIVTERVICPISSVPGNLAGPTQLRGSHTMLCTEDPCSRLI
TRPC4 agonist: activators of mouse TRPC4 channel, primary screen, Fluo4 calcium, HEK293 TRPC4beta/mu-opioid cells | Fluo4 calcium fluorescence; stronger effect = higher value | B-score at 10 µM | 310,000 tested, 0.49% active | AID 2237, 2010;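 active = B-score above 5 SD of library B-scores, and initial fluorescence ratio not above library mean plus 5 SD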;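 also: positive B-score marks a calcium rise read as TRPC4 activation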
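Assay system: HEK293 cells stably co-expressing mouse TRPC4beta and mu-opioid receptor / Timing: Fluo4 dye loading 45 min at room temperature, 110 s recording / Signal: Fluo4 calcium-sensitive dye fluorescence, kinetic, 1 Hz baseline / Read-out: integrated baseline-normalised fluorescence ratio, converted to per-well B score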
TRPC4 sel inh 2: mouse TRPC4 off-target activity of TRPC6 inhibitors, second screen | AID 2776 | HEK293 TRPC4/MOR, membrane potential dye fluorescence; channel activated by saturating DAMGO dose | 920 tested, 42% active | inhibition, % at 10 µM | shares compounds with TRPC6 inhibitor;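 active = compounds whose fluorescence signal differed from control wells by over 3 SD, either direction, in both duplicate plates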
TRPC4 spec: mouse TRPC4 modulation by TRPC6 hits, confirmation, selectivity assay for TRPC6 inhibitor project, cell-based, HEK293 TRPC4/mu-opioid, membrane potential dye | 920 tested, 61% active | membrane potential fluorescence | activity change, negative = inhibition, % at 10 µM | shares compounds with TRPC6 inhibitor;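 active = rise or fall in signal beyond 3 SD of buffer-only wells in both replicate plates, either sign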;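 also: integrated kinetic ratio of fluorescence range over baseline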
HEK293 MPD ctr 2-1: nonspecific membrane potential effects, parental HEK293, confirmation, counter-screen for TRPC6 inhibitor project, cell-based, second counter screen. shares compounds with TRPC6 inhibitor. parental HEK293 membrane potential dye fluorescence; maximal acetylcholine challenge after compound addition. signal change vs control, % at 10 µM. 920 tested, 31% active. AID 2779, 2010;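 active = membrane potential signal moving either way by over 3 SD of the maximum-effect control, in both duplicate plates, meaning non-specific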
HEK293 MPD ctr-1: membrane potential modulation in parental HEK293, confirmation, counter-screen for TRPC6 inhibitor project, cell-based; shares compounds with TRPC6 inhibitor; parental HEK293 membrane potential dye fluorescence; membrane potential signal change, % at 10 µM; 920 tested, 60% active; AID 2780, 2010;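 active = membrane potential signal shifting up or down by more than 3 SD of buffer-only wells, on both duplicate plates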
HEK293 MPD ctr-2: parental HEK293 membrane potential modulation, confirmation, counter-screen for TRPC6 modulator project, cell-based | shares compounds with TRPC6 inhibitor | membrane potential dye fluorescence | membrane potential signal change, % at 10 µM | 2,400 tested, 51% active | AID 488924, 2010;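 active = membrane potential signal moves up or down beyond 5 SD from buffer-only wells, on both duplicate plates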
HEK293 MPD ctr 2-2: second counter-screen for TRPC6 modulators: effect in parental HEK293 cells; shares compounds with TRPC6 inhibitor; membrane potential dye fluorescence; after compound, maximal acetylcholine stimulation; inhibition, % at 10 µM; 2,400 tested, 14% active; AID 488926;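 active = membrane potential signal drops by more than 5 SD from the mean control signal, in both duplicate plates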;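 also: plate controls were acetylcholine ECmax control wells for no effect and buffer only wells for full effect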
TRPC4/MOR mod: TRPC4 modulation by TRPC6 hit compounds, confirmation, selectivity assay for TRPC6 modulator project, cell-based, HEK293 TRPC4/mu-opioid, membrane potential dye, mouse | 2,400 tested, 69% active | shares compounds with TRPC6 inhibitor | membrane potential fluorescence | AID 488927, 2010 | percent change from control (negative = decrease, positive = increase), % at 10 µM;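 active = membrane potential signal moved up or down beyond 5 SD of buffer control wells, in both duplicate plates, actives on both sides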;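 also: plate controls were assay buffer wells for no effect and DAMGO maximal-effect wells for full effect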
TRPC4 ctr inh 2: second selectivity test of TRPC6 modulators against mouse TRPC4; shares compounds with TRPC6 inhibitor; HEK293 TRPC4/mu-opioid, membrane potential dye fluorescence; stimulated with maximal-effect DAMGO; inhibition, % at 10 µM; 2,400 tested, 55% active;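 active = drop in membrane potential signal beyond 5 SD of the control wells in both duplicate plates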;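 also: TRPC4 counter screen for TRPC6 hits run under conditions tuned for TRPC6 not TRPC4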
TRPC6 inh conf: mouse TRPC6 channel inhibitors, confirmation, HEK293 cells, membrane potential dye, duplicate. shares compounds with TRPC6 inhibitor. ACh-evoked depolarization. inhibition, % at 10 µM. 3,300 tested, 43% active. AID 488960, 2010;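 active = fluorescence ratio falls more than 5 SD below the full-stimulation control mean, in both duplicate runs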;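 also: integrated fluorescence ratio of peak minus minimum over baseline after agonist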
TRPC6 act confirm: mouse TRPC6 channel activators, confirmation, HEK293 cells, membrane potential dye, duplicate. shares compounds with TRPC6 inhibitor. HEK293-TRPC6 membrane potential dye fluorescence, FDSS. AID 488961, 2010. activation, % at 10 µM. 2,800 tested, 11% active;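 active = ratio signal rise beyond 5 SD above unstimulated control wells' mean, seen in both duplicate runs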;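 also: plate controls were buffer EC0 wells for no effect and acetylcholine ECmax response for full effect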
* hit, by the source's call; i = inactive; x = no result shown; + = active, no number.

SMILES | TRPC4 PAM | TRPC6 act | TRPC6 inhibitor | TRPC4 block | Pemphigus Ab inh | TRPC4 agonist | HEK293 MPD ctr-2 | HEK293 MPD ctr 2-2 | TRPC4/MOR mod | TRPC4 ctr inh 2 | TRPC6 inh conf | TRPC6 act confirm | others
Brc1ccc(-c2nc3ncccn3c2NC2CCCCC2)o1 | i | i | -5* | i | 94 | i | 116%* | i | 22%* | 36%* | i | i
Cc1ccnc(NS(=O)(=O)c2ccc(NC(=O)c3snnc3C)cc2)n1 | i | i | i | i | 97 | i | x | x | x | x | x | x
O=[N+]([O-])c1ccc(CN2CCOCCOCCN(Cc3ccc([N+](=O)[O-])cc3)CCOCC2)cc1 | i | i | -5.5* | i | 99 | i | i | i | -12%* | 74%* | 46%* | i
CCOCCCNc1c2c(nc3cc(-c4ccc(F)cc4)nn13)CCC2 | i | i | i | i | 103 | i | x | x | x | x | x | x
COc1ccccc1OCC(=O)NNc1c2ccccc2nc2ccccc12 | i | i | i | i | x | i | x | x | x | x | x | x
O=C(COc1ccc2c3c(c(=O)oc2c1)CCC3)NCc1ccccn1 | i | i | -6.1* | i | x | i | i | i | i | i | i | i
CC1CCCN1CC#CC(O)(c1ccccc1)c1ccccc1 (configuration not stated) | i | i | -8.7* | -7* | 95 | i | x | x | x | x | 82%* | x | TRPC4 sel inh 2=i;TRPC4 spec=4.5%*;HEK293 MPD ctr 2-1=-44%*;HEK293 MPD ctr-1=8.2%*
C(=N\Nc1nc(Nc2ccccc2)nc(N2CCOCC2)n1)/c1c[nH]c2ccccc12 | 11* | i | -6.1* | i | x | i | i | i | -20%* | 49%* | 48%* | i
Cc1cccc(C)c1NC(=O)Cn1c(=O)n(CCCC(=O)NC2CCN(Cc3ccccc3)CC2)c(=O)c2ccccc21 | i | i | i | i | 96 | i | x | x | x | x | x | x
Cc1ccc(OCCC(=O)OCC(=O)Nc2c(C)nn(-c3ccccc3)c2C)cc1 | i | i | i | i | 104 | i | x | x | x | x | x | x
COc1cccc2sc3ccc(C#CC4(N)CCCCC4)cc3c(=O)c12 | i | i | -9.2* | i | 106 | i | x | x | x | x | 57%* | i | TRPC4 sel inh 2=59%*;TRPC4 spec=-15%*;HEK293 MPD ctr 2-1=i;HEK293 MPD ctr-1=-228%*
CCOc1ccc2nc(C)cc(Nc3ccc4c(c3)OCCO4)c2c1 | i | i | -9.8* | i | 128 | i | x | x | x | x | i | i | TRPC4 sel inh 2=i;TRPC4 spec=-13%*;HEK293 MPD ctr 2-1=i;HEK293 MPD ctr-1=-178%*
CCOCCCn1c(=N)c(C(N)=S)cc2c(=O)n3cccc(C)c3nc21 | i | i | -8.9* | i | x | i | x | x | x | x | i | i | TRPC4 sel inh 2=i;TRPC4 spec=i;HEK293 MPD ctr 2-1=26%*;HEK293 MPD ctr-1=-196%*
CCCCOC(=O)C[N+](C)(C)CCOC1CC2CCC1(C)C2(C)C (configuration not stated) | i | i | -5.2* | i | 96 | i | 99%* | i | 23%* | i | 38%* | x
CCc1occc(=O)c1Oc1cc(NN2CCCCC2)c([N+](=O)[O-])cc1[N+](=O)[O-] | i | i | -7.4* | i | 99 | i | x | x | x | x | i | i | TRPC4 sel inh 2=i;TRPC4 spec=i;HEK293 MPD ctr 2-1=i;HEK293 MPD ctr-1=i
c1cnc2ccc(C(c3nnnn3C3CCCCC3)N3CCCCC3)cc2c1 (configuration not stated) | i | i | -5.9* | i | 99 | i | 149%* | i | 35%* | 30%* | 54%* | x
O=S(=O)(NC1CCSc2ccccc21)c1ccc(Cl)nc1 (configuration not stated) | i | i | -6.2* | i | x | i | i | i | i | i | i | i
COc1ccc(-n2c(-c3ccccc3)cc3c2CCCC3=O)cc1 | i | i | i | i | 104 | i | x | x | x | x | x | x
CC1C/C(=C/c2cccn2C)C(=O)/C(=C/c2cccn2C)C1 (configuration not stated) | i | 79* | i | i | 113 | i | + | i | 440%* | i | i | 311%*
